Assay results reported in publication PMC7004556 (Cancer Science, 2020).
Marks after values point to notes of the source that are not given here.

What was measured:
[1] = Phase I pharmacokinetics; format: in vivo, human; settings: for AUC(0‐t) / C avg / C max / C min / T max / AUC(0‐inf) / CL/F / T 1/2 / Vz/F: oral; for T max: median (range)
How it was run: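 Plasma was sampled predose in all cycles and after dosing up to cycle 3. Plasma (100 µL) plus IS and 5 mmol/L ammonium hydrogen carbonate underwent solid-phase extraction, with methanol/formic acid elution. Drug in plasma and urine was quantified by LC-MS/MS: ODS column at 40°C, isocratic 40:60 water/acetonitrile-water with 15 mmol/L ammonium hydrogen carbonate, 0.25 mL/minute, positive-mode MRM. Parameters came from non-compartmental analysis.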

[2] = test system: FGFR; settings: SNU‐16 cells, dose‐dependent; cited from earlier work
[3] = repeated dose QD, 30 mg (n = 2), mean
[4] = repeated dose QD, 60 mg (n = 2), mean
[5] = repeated dose QD, 100 mg (n = 3), mean ± SD
[6] = repeated dose QD, 140 mg (n = 3), mean ± SD
[7] = repeated dose QD, 180 mg (n = 3), mean ± SD
[8] = single dose, 30 mg (n = 2), mean
[9] = single dose, 60 mg (n = 3), mean ± SD
[10] = single dose, 100 mg (n = 3), mean ± SD
[11] = single dose, 140 mg (n = 3), mean ± SD
[12] = single dose, 180 mg (n = 3), mean ± SD

In the case of `CNC(=O)n1ccc2cc(Oc3ccnc(NC(=O)c4ccc(C5CCN(CCO)CC5)cc4)c3)c(OCCOC)cc21` [E7090], the “Plasma concentrations at 72 hours after dosing” value ([1]; 1‐16‐mg cohorts) is reported as “below the limit of quantification”, the “AUC(0‐t)” value [1, 3] is reported as 162 ng·h/mL and the C avg [1, 3] is reported as 7 ng/mL. For the same compound, the C max [1, 3] was 13 ng/mL, the C min [1, 3] was 5 ng/mL and the T max ([1]; repeated dose QD, 30 mg (n = 2)) was 4 (3‐5) h. For the same compound, the “AUC(0‐t)” value [1, 4] was 507 ^a h × ng/mL, the C avg [1, 4] was 21 ^a ng/mL and the C max [1, 4] was 51 ^a ng/mL. For the same compound, the C min [1, 4] was 11 ^a ng/mL, the T max ([1]; repeated dose QD, 60 mg (n = 2)) was 3 (2‐3) ^a h and the “AUC(0‐t)” value [1, 5] was 1340 ± 437 ng·h/mL. For the same compound, the C avg [1, 5] was 56 ± 18 ng/mL, the C max [1, 5] was 116 ± 4 ng/mL and the C min [1, 5] was 22 ± 9 ng/mL. For the same compound, the T max ([1]; repeated dose QD, 100 mg (n = 3)) was 3 (2‐5) h, the “AUC(0‐t)” value [1, 6] was 4700 ± 3380 ng·h/mL and the C avg [1, 6] was 196 ± 141 ng/mL. The C max [1, 6] was 372 ± 173 ng/mL, the C min [1, 6] was 117 ± 116 ng/mL and the T max ([1]; repeated dose QD, 140 mg (n = 3)) was 5 (3‐5) h. The “AUC(0‐t)” value [1, 7] was 3860 ± 764 ng·h/mL, the C avg [1, 7] was 161 ± 32 ng/mL and the C max [1, 7] was 337 ± 60 ng/mL. The C min [1, 7] was 65 ± 19 ng/mL, the T max ([1]; repeated dose QD, 180 mg (n = 3)) was 5 (3‐5) h and the “AUC(0‐inf)” value [1, 8] was 239 ng·h/mL. The “AUC(0‐t)” value [1, 8] was 222 ng·h/mL, the C max [1, 8] was 28 ng/mL and the CL/F [1, 8] was 127 L/h. The “T 1/2” value [1, 8] was 23 h, the Vz/F [1, 8] was 4180 L and the T max ([1]; single dose, 30 mg (n = 2)) was 3 (1‐5) h. The “AUC(0‐inf)” value [1, 9] was 554 ± 247 ng·h/mL, the “AUC(0‐t)” value [1, 9] was 533 ± 257 ng·h/mL and the C max [1, 9] was 39 ± 5 ng/mL. For the same compound, the CL/F [1, 9] was 121 ± 43 L/h, the “T 1/2” value [1, 9] was 23 ± 8 h and the Vz/F [1, 9] was 3790 ± 1240 L. The T max ([1]; single dose, 60 mg (n = 3)) was 3 (3‐5) h, the “AUC(0‐inf)” value [1, 10] was 1120 ± 479 ng·h/mL and the “AUC(0‐t)” value [1, 10] was 1080 ± 474 ng·h/mL. The C max [1, 10] was 86 ± 31 ng/mL, the CL/F [1, 10] was 103 ± 48 L/h and the “T 1/2” value [1, 10] was 15 ± 2 h. For the same compound, the Vz/F [1, 10] was 2310 ± 1360 L, the T max ([1]; single dose, 100 mg (n = 3)) was 5 (3‐5) h and the “AUC(0‐inf)” value [1, 11] was 4050 ± 3340 ng·h/mL. The “AUC(0‐t)” value [1, 11] was 3960 ± 3230 ng·h/mL, the C max [1, 11] was 227 ± 118 ng/mL and the CL/F [1, 11] was 59 ± 50 L/h. For the same compound, the “T 1/2” value [1, 11] was 27 ± 12 h, the Vz/F [1, 11] was 1670 ± 617 L and the T max ([1]; single dose, 140 mg (n = 3)) was 5 (3‐5) h. For the same compound, the “AUC(0‐inf)” value [1, 12] was 2610 ± 921 ng·h/mL, the “AUC(0‐t)” value [1, 12] was 2570 ± 933 ng·h/mL and the C max [1, 12] was 154 ± 38 ng/mL. For the same compound, the CL/F [1, 12] was 74 ± 22 L/h, the “T 1/2” value [1, 12] was 24 ± 10 h and the Vz/F [1, 12] was 2550 ± 1550 L. For the same compound, the T max ([1]; single dose, 180 mg (n = 3)) was 2 (2‐5) h, the “C max and AUC(0‐ t ) versus dose” value ([1]; up to 180 mg) was “Dose‐dependent increases” and the “Phosphorylation of downstream molecules including FRS2α, ERK1/2, and AKT” value [2] was “inhibited phosphorylation”.
